Measurements: ChEMBL document CHEMBL3407343, “Functionalized tetrahydro-1H-pyrido[4,3-b]indoles: a novel chemotype with Sirtuin 2 inhibitory activity” (Eur J Med Chem, 2015)
In brackets after ≈: the same amount, converted by molar mass. Activity calls are given as the source filed them. The rule behind the calls is not given here.

What was measured:
[1] = Inhibition of luciferase (unknown origin) using deacetylated peptide as substrate assessed as luminescence at 25 uM after 30 mins relative to control; set-up: scale not given: the % may be the effect or the level left
[2] = Self-aggregation of the compound in PBS assessed as derived light scattering count rate at 1 uM at pH 7.4 (reference value: 15.5 +/- 0.4 kilocount/sec); format: physicochemical; details: buffer, pH 7.4, 1 µM
[3] = target: T1, NAD-dependent protein deacetylase sirtuin-2 (Homo sapiens, UniProt Q8IXJ6); assay: Inhibition of human recombinant SIRT2 assessed as deacetylation of N-acetyl lysine residue in p53 (317 to 320) after 30 mins by luciferase-mediated luminescence assay
T1 sequence (Q8IXJ6 whole entry): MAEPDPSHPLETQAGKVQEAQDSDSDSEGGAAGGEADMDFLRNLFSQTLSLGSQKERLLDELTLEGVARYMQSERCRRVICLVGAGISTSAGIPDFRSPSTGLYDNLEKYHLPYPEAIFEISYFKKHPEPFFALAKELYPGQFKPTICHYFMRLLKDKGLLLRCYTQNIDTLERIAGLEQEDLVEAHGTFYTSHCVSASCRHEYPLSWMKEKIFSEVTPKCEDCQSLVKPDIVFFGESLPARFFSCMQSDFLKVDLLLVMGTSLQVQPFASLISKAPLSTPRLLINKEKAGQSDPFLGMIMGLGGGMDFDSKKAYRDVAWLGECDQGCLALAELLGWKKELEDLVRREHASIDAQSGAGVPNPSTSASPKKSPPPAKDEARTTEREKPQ

[4] = Solubility of the compound in phosphate buffer at pH 7.4 at 25 degC by turbimetric method; format: physicochemical
Method in brief: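 Turbidimetric solubility. Compound from DMSO stock was added to phosphate buffer pH 7.4 at 1–50 µM final, with 1% v/v DMSO. Plate shaken 30 min at 25 °C and absorbance read at 620 nm. Solubility is assigned to the concentration range where absorbance rises two-fold or more, from 3 separate determinations.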

[5] = species: Homo sapiens; assay: Inhibition of protease (unknown origin) using deacetylated peptide as substrate assessed as luminescence at 100 uM after 30 mins relative to control; set-up: scale not given: the % may be the effect or the level left
[6] = target: T2, NAD-dependent protein deacetylase sirtuin-2 (Homo sapiens) (UniProt Q8IXJ6); assay: Inhibition of SIRT2 in human HepG2 cells assessed as increase in acetylated p53 at Lys382 and alpha-tubulin level at 2 to 4 uM after 6 hrs by Western blot analysis; format: cell-based
T2 sequence (whole entry): T1 sequence (Q8IXJ6 whole entry)
Method in brief: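 Cells seeded at 50,000 cells/mL in high-glucose DMEM containing compound (0.5% v/v DMSO) and incubated at 37 °C, 5% CO2: HepG2 6 h, MDA-MB-231 24 h. Washed cells were lysed on ice ≥20 min in Tris/NaCl/EDTA/Triton buffer with protease and phosphatase inhibitors, then protein measured by Bradford. SDS-PAGE blots were probed overnight at 4 °C with primary antibodies and detected by HRP/ECL, with re-probing after stripping. Each blot was repeated ≥3 times.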

[7] = Cytotoxicity against human IMR90 cells assessed as cell viability after 72 hrs by MTS assay; format: cell-based; details: IMR-90, 72 h
[8] = target: T3, NAD-dependent protein deacetylase sirtuin-1 (Homo sapiens, UniProt Q96EB6); assay: Inhibition of human recombinant SIRT1 assessed as deacetylation of N-acetyl lysine residue in p53 (317 to 320) after 30 mins by luciferase-mediated luminescence assay
T3 sequence (Q96EB6 whole entry): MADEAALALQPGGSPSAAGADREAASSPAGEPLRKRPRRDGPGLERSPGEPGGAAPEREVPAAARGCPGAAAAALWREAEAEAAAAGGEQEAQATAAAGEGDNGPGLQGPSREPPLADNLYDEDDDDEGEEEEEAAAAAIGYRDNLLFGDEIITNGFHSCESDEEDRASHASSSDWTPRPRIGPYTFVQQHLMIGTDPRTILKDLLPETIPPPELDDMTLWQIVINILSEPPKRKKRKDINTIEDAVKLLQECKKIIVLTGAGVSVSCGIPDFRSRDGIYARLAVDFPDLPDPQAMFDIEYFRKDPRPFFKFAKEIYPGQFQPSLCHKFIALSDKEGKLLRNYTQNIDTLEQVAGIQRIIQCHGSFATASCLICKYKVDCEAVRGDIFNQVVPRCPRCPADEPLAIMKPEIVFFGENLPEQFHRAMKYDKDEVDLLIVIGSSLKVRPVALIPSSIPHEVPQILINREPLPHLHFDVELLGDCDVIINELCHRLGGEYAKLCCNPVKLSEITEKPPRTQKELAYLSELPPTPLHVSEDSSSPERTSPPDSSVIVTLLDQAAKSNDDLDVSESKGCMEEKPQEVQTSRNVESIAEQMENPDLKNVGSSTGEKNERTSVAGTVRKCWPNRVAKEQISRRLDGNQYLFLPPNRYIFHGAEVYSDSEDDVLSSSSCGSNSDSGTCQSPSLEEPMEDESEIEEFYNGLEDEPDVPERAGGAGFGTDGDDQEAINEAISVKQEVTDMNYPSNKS

[9] = Self-aggregation of the compound in PBS assessed as derived light scattering count rate at 10 uM at pH 7.4 (reference value: 15.5 +/- 0.4 kilocount/sec); format: physicochemical; details: buffer, pH 7.4, 10 µM
[10] = tested on: HepG2; assay: Growth inhibition of human HepG2 cells after 72 hrs by MTS assay; format: functional, cell-based; details: HepG2, 72 h
Method in brief: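 Cells in DMEM with 10% heat-treated FBS and penicillin/streptomycin, subcultured at 85–90% confluence and used within 15 passages. Seeded 2500 cells/well and grown 24 h, then compound was added (0.5% v/v DMSO final) for 72 h at 37 °C, 5% CO2. MTS was added for 4 h in the dark and absorbance read at 490 nm. Viability is corrected for compound and vehicle blanks.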

Activity [1]: 94.9%
Activity [2]: 15.6 kC/sec
IC50 [3]: 3.8 µM
solubility kinetic [4]: 3.1 µM (≈ 1.36 µg/mL)
Activity [5]: 94.3%
inhibition [6]: Active
IC50 [8]: 16.7 µM
Activity [9]: 95 kC/sec
IC50 [10]: 2.1 µM
Compound: CCCCCCCCn1c2c(c3cc(-c4ccc(S(C)(=O)=O)cc4)ccc31)CNCC2
IC50 [7]: 2.72 µM
